Converted amounts (≈) assume the structure as drawn. The source made the active and inactive calls.
How the values were obtained:
[1] = Lipophilicity, log D of compound at pH 7.4 incubated for 20 hrs by HPLC analysis; type: physicochemical; settings: buffer
[2] = Selectivity ratio, ratio of IC50 for displacement of fluorescent tracer 4-(4-(1-(4-(1-(6-(3-carboxylato-4-(3-iminio-3H-xanthen-9-yl)benzamido)hexyl)-4,5-dihydro-1H-pyrrol-3-yl)butyl)piperidin-1-ium-4-yl)phenyl)-7-(4-(trifluoromethyl)phenyl)-2-naphthoate from mouse P2Y14R stably expressed in human HEK293 cells to IC50 for displacement of fluorescent tracer 4-(4-(1-(4-(1-(6-(3-carboxylato-4-(3-iminio-3H-xanthen-9-yl)benzamido)hexyl)-4,5-dihydro-1H-pyrrol-3-yl)butyl)piperidin-1-ium-4-yl)phenyl)-7-(4-(trifluoromethyl)phenyl)-2-naphthoate from human P2Y14R stably expressed in CHO cells; type: cell-based
[3] = target: 5-hydroxytryptamine receptor 1B (Homo sapiens, UniProt P28222); experiment: Displacement of [3H]-5-CT from human 5-HT1B receptor assessed as inhibition constant by radioligand displacement assay
[4] = target: T1, Muscarinic acetylcholine receptor M5 (Homo sapiens, UniProt P08912); experiment: Displacement of […] from human muscarinic M5 receptor assessed as inhibition constant by radioligand displacement assay
T1 sequence (P08912 whole entry): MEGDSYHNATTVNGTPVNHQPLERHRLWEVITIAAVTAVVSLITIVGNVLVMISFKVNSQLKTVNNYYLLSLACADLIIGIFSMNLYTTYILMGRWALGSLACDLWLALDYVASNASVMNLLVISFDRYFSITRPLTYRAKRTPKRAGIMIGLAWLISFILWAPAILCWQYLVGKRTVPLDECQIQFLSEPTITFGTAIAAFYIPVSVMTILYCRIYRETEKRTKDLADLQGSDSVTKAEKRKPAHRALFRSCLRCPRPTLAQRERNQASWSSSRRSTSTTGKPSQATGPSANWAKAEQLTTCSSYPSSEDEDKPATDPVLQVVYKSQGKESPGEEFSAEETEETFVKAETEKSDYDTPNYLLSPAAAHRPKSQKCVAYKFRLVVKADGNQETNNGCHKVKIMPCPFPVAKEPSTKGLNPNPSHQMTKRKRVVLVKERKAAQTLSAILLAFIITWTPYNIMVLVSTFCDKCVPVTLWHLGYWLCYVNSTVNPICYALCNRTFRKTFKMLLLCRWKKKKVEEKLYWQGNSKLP

[5] = Acute toxicity in Wistar rat assessed as mortality at 1 to 10 mg/kg, ip and measured upto 24 hrs; type: organism-based; settings: in vivo, dose 1-10 mg/kg
Outline: (§1)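 Male Wistar rats; single dose at 1, 3 or 10 mg/kg i.p., or 0.5 mg/kg i.v. Animals were watched for mortality and morbidity over the experimental period, in the course of a plasma pharmacokinetic study.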

[6] = Acute toxicity in Wistar rat assessed as mortality at 0.5 mg/kg, iv and measured upto 24 hrs; type: organism-based; settings: in vivo; outline: as §1
[7] = Acute toxicity in Wistar rat assessed as morbidity at 1 to 10 mg/kg, ip and measured upto 24 hrs; type: organism-based; settings: in vivo, dose 1-10 mg/kg; outline: as §1
[8] = Half life in Wistar rat at 1 mg/kg, ip and measured upto 24 hrs; type: ADME, organism-based; settings: in vivo
[9] = Half life in Wistar rat at 3 mg/kg, ip and measured upto 24 hrs; type: ADME, organism-based; settings: in vivo
[10] = Half life in Wistar rat at 0.5 mg/kg, iv and measured upto 24 hrs; type: ADME, organism-based; settings: in vivo
[11] = Cmax in Wistar rat plasma at 10 mg/kg, ip and measured upto 24 hrs; type: ADME, organism-based; parameters: time < 24 hrs, dose 10 mg/kg, route ip
[12] = Stability in simulated intestinal fluid assessed as parent compound remaining after 120 mins; type: ADME; settings: simulated gi fluid, 2 h
Outline: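 Incubation in simulated gastric or intestinal fluid; percent parent remaining read at 120 min.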

[13] = target: Cytochrome P450 3A4 (Homo sapiens, UniProt P08684); experiment: Inhibition of CYP3A4 (unknown origin); type: ADME
[14] = Stability in rat plasma assessed as parent compound remaining at 1 uM and measured at 120 mins by LC-MS/MS analysis; type: ADME, cell-free; settings: 2 h
Outline: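 Plasma from human, rat and mouse; percent parent remaining at 120 min.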

[15] = Microsomal stability in rat liver microsomes assessed as half life; type: ADME, Microsome
[16] = target: Voltage-gated inwardly rectifying potassium channel KCNH2 (Homo sapiens, UniProt Q12809); experiment: Inhibition of human ERG stably expressed in human HEK293 cells incubated for 2 hrs by TAMRA based fuorescence polarization assay; type: toxicity, cell-based
Outline: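 hERG inhibition measured in a fluorescent dye-binding assay.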

[17] = Protein binding in rat plasma assessed as bound fraction; type: ADME, cell-free
[18] = Solubility of compound in pH 4.0 incubated for 20 hrs by pION method; type: physicochemical; settings: buffer, pH 4, 20 h
Outline: (§2)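 pION method: 5 mM DMSO stocks diluted 1:100 into pION buffer at pH 4.0 or 7.4, incubated 20 h. Undissolved material removed by centrifugation at 14,000 rpm for 20 min, then supernatant mixed 1:1 with n-propanol. […] Mean ± SD reported.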

[19] = Solubility of compound in pH 7.4 incubated for 20 hrs by pION method; type: physicochemical; settings: buffer, pH 7.4, 20 h; outline: as §2
[20] = tested on: Mus musculus; experiment: Antiallodynic activity in CCI surgery neuropathic pain Hsd:ICR mouse model assessed as reversal of mechano-allodynia by measuring paw withdrawal threshold at 10 micromol/kg,ip and measured at 0.5 hrs by von frey test; type: functional, organism-based; settings: dose 10.0 µmol/kg
Outline: (§3)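 CCI neuropathic pain in adult male Hsd:ICR (CD-1) mice (20–30 g). Single i.p. injection on day 7 after sciatic nerve constriction, at peak pain. Vehicle 10% (Kolliphor HS 15:DMSO 5:95) in saline, 0.2 mL. Paw withdrawal threshold by von Frey filaments on ipsilateral and contralateral hindpaws. Mean ± SD; two-way ANOVA with Dunnett's test versus day 0 and day 7.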

[21] = tested on: Mus musculus; experiment: Antiallodynic activity in CCI surgery neuropathic pain Hsd:ICR mouse model assessed as reversal of mechano-allodynia by measuring paw withdrawal threshold at 10 micromol/kg,po and measured at 1 hrs by von frey test; type: functional, organism-based; settings: dose 10.0 µmol/kg
Outline: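 CCI neuropathic pain in adult male CD-1 mice. Single oral gavage dose of 10 μmol/kg on day 7 post-surgery. Vehicle 5% DMSO + 10% (Kolliphor HS 15:DMSO 5:95) in 0.5% methylcellulose, 0.2 mL. Von Frey paw withdrawal threshold on both hindpaws. Mean ± SD; two-way ANOVA with Dunnett's test.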

[22] = tested on: Mus musculus; experiment: Antiallodynic activity in CCI surgery neuropathic pain Hsd:ICR mouse model assessed as reversal of mechano-allodynia by measuring paw withdrawal threshold at 10 micromol/kg,ip and measured upto 5 days by von frey test; type: functional, organism-based; settings: dose 10.0 µmol/kg, time <= 5.0 day; outline: as §3
[23] = tested on: Mus musculus; experiment: Anti-asthmatic activity against OVA/Aspergillus-sensitized protease-mediated C57BL/6J mouse model allergic asthma assessed as reduction in macrophages in BAL fluid at 10 mg/kg,ip followed by 0.5 hrs OVA challenge and measured after 48 hrs; type: functional, organism-based; settings: time 48.5 hrs
[24] = tested on: Mus musculus; experiment: Protection against cardiac ischemia/reperfusion induced C57BL/6J mouse injury model assessed as reduction in infarct area by measuring AAR/TTA ratio at 2 mg/kg, sc prior to 0.5 hrs of myocardial ischemia and 48 h of reperfusion (Rvb= […]); type: functional; parameters: scale not given: the % may be the effect or the level left; settings: time 48.5 hrs
[25] = tested on: Mus musculus; experiment: Protection against cardiac ischemia/reperfusion induced C57BL/6J mouse injury model assessed as reduction in infarct size at 2 mg/kg, sc prior to 0.5 hrs of myocardial ischemia and 48 h of reperfusion (Rvb= 26.4%); type: functional; parameters: scale not given: the % may be the effect or the level left; settings: time 48.5 hrs
[26] = Intraperitoneal bioavailability in Wistar rat at 3 mg/kg and measured upto 24 hrs; settings: in vivo, ip

Cytochrome P450 3A4, sequence (P08684 whole entry): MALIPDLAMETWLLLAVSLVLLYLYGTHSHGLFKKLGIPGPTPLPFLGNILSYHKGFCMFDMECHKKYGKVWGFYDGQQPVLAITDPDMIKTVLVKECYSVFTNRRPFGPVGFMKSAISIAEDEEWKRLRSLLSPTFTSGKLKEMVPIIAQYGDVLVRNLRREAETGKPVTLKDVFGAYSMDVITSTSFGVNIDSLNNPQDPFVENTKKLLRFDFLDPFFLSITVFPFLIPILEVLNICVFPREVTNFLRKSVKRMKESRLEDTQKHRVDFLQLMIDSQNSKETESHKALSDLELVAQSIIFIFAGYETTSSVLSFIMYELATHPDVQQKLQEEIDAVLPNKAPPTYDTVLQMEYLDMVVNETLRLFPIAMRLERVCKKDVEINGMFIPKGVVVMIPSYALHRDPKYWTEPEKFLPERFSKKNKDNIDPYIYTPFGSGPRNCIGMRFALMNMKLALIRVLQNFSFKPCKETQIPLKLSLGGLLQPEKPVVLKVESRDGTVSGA
Voltage-gated inwardly rectifying potassium channel KCNH2, sequence (Q12809 whole entry): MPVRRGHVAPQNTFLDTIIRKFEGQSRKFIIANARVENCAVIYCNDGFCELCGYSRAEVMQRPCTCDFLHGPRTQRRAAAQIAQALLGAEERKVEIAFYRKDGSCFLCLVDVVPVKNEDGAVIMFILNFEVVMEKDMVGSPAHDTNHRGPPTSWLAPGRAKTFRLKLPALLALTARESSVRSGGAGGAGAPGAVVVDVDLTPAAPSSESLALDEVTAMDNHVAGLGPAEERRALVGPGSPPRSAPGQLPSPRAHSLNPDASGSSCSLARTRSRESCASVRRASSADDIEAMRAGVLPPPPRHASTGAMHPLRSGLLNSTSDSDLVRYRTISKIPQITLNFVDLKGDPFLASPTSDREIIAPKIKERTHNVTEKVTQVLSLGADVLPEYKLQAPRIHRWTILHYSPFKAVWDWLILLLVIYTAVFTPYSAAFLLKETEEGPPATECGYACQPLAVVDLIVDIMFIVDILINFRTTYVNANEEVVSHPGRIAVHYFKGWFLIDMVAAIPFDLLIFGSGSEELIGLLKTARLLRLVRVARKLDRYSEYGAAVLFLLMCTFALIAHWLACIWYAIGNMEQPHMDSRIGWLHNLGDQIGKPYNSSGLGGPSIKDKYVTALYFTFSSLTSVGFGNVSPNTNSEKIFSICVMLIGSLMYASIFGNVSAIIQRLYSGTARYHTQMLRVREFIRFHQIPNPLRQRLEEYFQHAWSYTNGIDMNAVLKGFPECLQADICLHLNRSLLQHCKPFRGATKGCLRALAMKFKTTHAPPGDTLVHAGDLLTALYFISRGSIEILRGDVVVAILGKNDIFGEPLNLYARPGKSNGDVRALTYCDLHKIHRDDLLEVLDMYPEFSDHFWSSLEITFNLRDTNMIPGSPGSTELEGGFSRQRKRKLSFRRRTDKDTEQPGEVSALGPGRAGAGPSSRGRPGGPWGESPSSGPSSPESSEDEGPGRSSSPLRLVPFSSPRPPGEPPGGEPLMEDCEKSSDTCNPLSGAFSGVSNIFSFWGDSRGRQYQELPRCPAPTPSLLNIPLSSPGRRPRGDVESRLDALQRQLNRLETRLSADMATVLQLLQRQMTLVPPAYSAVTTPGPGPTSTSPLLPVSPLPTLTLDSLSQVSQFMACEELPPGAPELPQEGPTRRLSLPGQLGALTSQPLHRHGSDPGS
5-hydroxytryptamine receptor 1B, sequence (P28222 whole entry): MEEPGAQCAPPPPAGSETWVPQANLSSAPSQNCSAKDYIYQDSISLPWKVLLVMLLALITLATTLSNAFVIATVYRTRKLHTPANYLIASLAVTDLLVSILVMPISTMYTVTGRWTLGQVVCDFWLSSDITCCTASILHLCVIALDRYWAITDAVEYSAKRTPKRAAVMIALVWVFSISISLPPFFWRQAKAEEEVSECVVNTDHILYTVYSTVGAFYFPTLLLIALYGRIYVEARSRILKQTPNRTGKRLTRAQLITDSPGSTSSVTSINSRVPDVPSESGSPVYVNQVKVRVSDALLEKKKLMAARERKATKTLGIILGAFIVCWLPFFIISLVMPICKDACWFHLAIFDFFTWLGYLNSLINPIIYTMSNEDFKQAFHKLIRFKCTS

O=C(O)c1cc(-c2ccc([C@]3(O)[C@@H]4CNC[C@H]3C4)cc2)c2ccc(-c3ccc(C(F)(F)F)cc3)cc2c1
logD at 20 h [1]: 1.2
Ratio IC50 [2]: 0.811
Ki [3]: 6 µM
Ki [4]: 6 µM
Activity [5]: Non-Toxic
Activity [6]: Non-Toxic
Activity [7]: Non-Toxic
t1/2 [8]: 3.01 h
t1/2 [9]: 4.32 h
t1/2 [10]: 2.36 h
Cmax [11]: 4 µM
Stability [12]: 93.3%
IC50 [13]: > 30 µM
Stability [14]: 81.3%
t1/2 [15]: 5.7 h
IC50 [16]: > 30 µM
PPB [17]: 99.48%
solubility [18]: 7.1 µg/mL (≈ 14.1 µM)
solubility [19]: 1.4 µg/mL (≈ 2.78 µM)
Activity [20]: Active
Activity [21]: Active
Activity [22]: Active
Activity [23]: inactive
Activity [24]: 33.7%
Activity [25]: 31.8%
bioavailability [26]: 114%
